# Active and inactive are the calls of the source. The rule behind the calls is not given here.
# Tests used:
# [1] = Induction of read through activity at cricket paralysis virus-internal ribosome entry site codon UGA assessed as increase in octapeptide formation from FKVRQ-tRNAGln at 30 to 600 uM measured after 20 mins in presence of Typ-tRNA, Leu-tRNA and [35S]-Met-tRNA by co-sedimentation assay
# [2] = Induction of read through activity at cricket paralysis virus-internal ribosome entry site premature termination codon UGA assessed as increase in octapeptide formation from FKVRQ-tRNAGln measured after 20 mins in presence of Typ-tRNA, Leu-tRNA and [35S]-Met-tRNA by co-sedimentation assay
# Cricket paralysis virus [3] = experiment: Induction of read through activity at cricket paralysis virus-internal ribosome entry site premature termination codon UGA assessed as ratio of plateau octapeptide to FKVRQ-tRNAGln measured after 20 mins in presence of Typ-tRNA, Leu-tRNA and [35S]-Met-tRNA by co-sedimentation assay
# Cricket paralysis virus [4] = experiment: (§1) Induction of read through activity at cricket paralysis virus-internal ribosome entry site codon UGG assessed as rate constant for octapeptide formation from FKVRQ-tRNAGln at 5 uM preincubated for 30 secs in presence of Typ-tRNA followed by Leu-tRNA and [35S]-Met-tRNA addition by co-sedimentation assay
# Summary of the method: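 POST5 complex (0.02 μM) mixed with Trp-tRNATrp, Leu-tRNALeu and [35S]-Met-tRNAMet (0.08 μM each), eEF1A (0.08 μM), eEF2 (1.0 μM), eRF1 (0.010 μM) and eRF3 (0.020 μM), with or without NonSup. Incubation at 37 °C in Tris-HCl pH 7.5 buffer for 30 s to 20 min. Quench with 0.5 M MES pH 6.0 at 0 °C, ultracentrifuge through 1.1 M sucrose, and count ribosome-cosedimenting [35S] octapeptidyl-tRNA.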
# Cricket paralysis virus [5] = experiment: Induction of read through activity at cricket paralysis virus-internal ribosome entry site premature termination codon UGA assessed as eEF2-induced 80S-Stop-IRES-PRE6 formation from 80S-Stop-IRES-POST5 at 1 to 10 uM by FRET assay
# [6] = Induction of read through activity at cricket paralysis virus-internal ribosome entry site codon UGG assessed as eEF2-induced 80S-Trp-IRES-PRE6 formation from 80S-Trp-IRES-POST5 by FRET assay
# [7] = at cricket paralysis virus-internal ribosome entry site codon UGG assessed as from FKVRQ-tRNAGln at EC50 to 2 times EC50 measured after 20 mins in presence of Typ-tRNA, Leu-tRNA and [35S]-Met-tRNA by co-sedimentation assay
# [8] = Induction of 80S ribosome-internal ribosome entry site (unknown origin) precipitable particle formation at 30 uM measured after 20 mins
# [9] = Induction of [35S]Met-tRNA (unknown origin) precipitable particle formation at 30 uM measured after 20 mins
# Cricket paralysis virus [10] = experiment: as §1, with “at 500” for “at 5”
# Summary of the method: (§2)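 Time course with the same components: POST5 complex 0.02 μM, aminoacyl-tRNAs 0.08 μM each, eEF1A, eEF2, eRF1 0.010 μM, eRF3 0.020 μM, Buffer 4, 37 °C. Aliquots taken from 30 s to 20 min and MES-quenched. Octapeptide measured by ribosome cosedimentation or by base release and thin layer electrophoresis. Rate constants derived from the time courses.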
# Cricket paralysis virus [11] = experiment: as §1, with “site premature termination” for “site”, “codon UGA” for “codon UGG”, “at 500” for “at 5”
# Summary of the method: as §2
# Cricket paralysis virus [12] = experiment: Inhibition of read through activity at cricket paralysis virus-internal ribosome entry site premature termination codon UGA assessed as decrease in octapeptide formation from FKVRQ-tRNAGln at 600 uM measured after 20 mins in presence of Typ-tRNA, Leu-tRNA and [35S]-Met-tRNA by co-sedimentation assay
# [13] = Inhibition of read through activity at cricket paralysis virus-internal ribosome entry site codon UGG assessed as decrease in octapeptide formation from FKVRQ-tRNAGln at 600 uM measured after 20 mins in presence of Typ-tRNA, Leu-tRNA and [35S]-Met-tRNA by co-sedimentation assay
EC50 [2] [µM],Ratio (Cricket paralysis virus [3]),Activity [7],SMILES,further results
,,,CC[C@H]1OC(=O)[C@H](C)[C@@H](O[C@H]2C[C@@](C)(OC)[C@@H](O)[C@H](C)O2)[C@H](C)[C@@H](O[C@@H]2O[C@H](C)C[C@H](N(C)C)[C@H]2O)[C@](C)(O)C[C@@H](C)CN(C)[C@H](C)[C@@H](O)[C@]1(C)O [AZITHROMYCIN],Activity [1]: Not Active
,0.1 to 0.3,Not Active,COc1cccc2c1C(=O)c1c(O)c3c(c(O)c1C2=O)C[C@@](O)(C(=O)CO)C[C@@H]3O[C@H]1C[C@H](N)[C@H](O)[C@H](C)O1 [DOXORUBICIN],Activity [8]: Active; Activity [9]: Active
0.4 to 4,0.1 to 0.3,Not Active,C[C@@H](O)[C@H]1O[C@H](O[C@H]2[C@H](O[C@@H]3O[C@H](CN)[C@@H](O)[C@H]3O)[C@@H](O)[C@H](NC(=O)[C@@H](O)CCN)C[C@@H]2N)[C@H](N)[C@@H](O)[C@@H]1O,
0.4 to 4,0.1 to 0.3,Not Active,CN[C@@H]1[C@@H](O)[C@@H](O[C@@H]2[C@@H](O)[C@H](O[C@H]3O[C@H](CO)[C@@H](O)[C@H](O)[C@H]3N)[C@@H](N)C[C@H]2N)OC[C@]1(C)O,
0.4 to 4,0.1 to 0.3,Not Active,C[C@H](N)[C@H]1O[C@@H](O[C@@H]2[C@@H](O)[C@H](N)C[C@H](N)[C@H]2O[C@H]2O[C@H]([C@@H](C)O)[C@@H](O)[C@H](O)[C@H]2N)[C@H](O)[C@@H]1O,
170 to 350,0.1 to 0.16,Not Active,O=C(O)c1cccc(-c2noc(-c3ccccc3F)n2)c1 [ATALUREN],K (Cricket paralysis virus [10]): 1 to 1.6 min⁻¹; K (Cricket paralysis virus [11]): 0.14 min⁻¹
0.4 to 4,0.1 to 0.3,Not Active,NCCC[C@H](N)CC(=O)NCCC[C@H](N)CC(=O)NCCC[C@H](N)CC(=O)NCCC[C@H](N)CC(=O)N[C@@H]1[C@H](O)[C@@H](OC(N)=O)[C@@H](CO)O[C@H]1NC1=N[C@@H]2C(=O)NC[C@@H](O)[C@H]2N1,
170 to 350,0.1 to 0.16,Not Active,COc1cccc(-n2c(SCC(=O)Nc3ccc(F)cc3)nnc2-c2ccccn2)c1,
,,,C/C=C(\C)C(=O)O[C@H]1[C@H](OC(C)=O)[C@]2(CO)[C@H](O)C[C@@H]3C(=CC[C@H]4[C@H]3CC[C@@H]3[C@@H]4CC[C@H](O[C@@H]4O[C@H](C(=O)O)[C@@H](O[C@@H]5O[C@H](CO)[C@@H](O)[C@H](O)[C@H]5O)[C@H](O)[C@H]4O[C@@H]4O[C@H](CO)[C@@H](O)[C@H](O)[C@H]4O)[C@]3(C)CO)[C@@H]2CC1(C)C,inhibition (Cricket paralysis virus [12]): Active; inhibition (INH) [13]: Active; Activity [1]: Not Active
,,,CCOCCCNC(=O)N1CCN(Cc2ccc3c(c2)OCO3)CC1,Activity [1]: Not Active
170 to 350,0.1 to 0.16,Not Active,N=C1NC(=O)/C(=C/c2ccc(-c3ccccc3[N+](=O)[O-])o2)S1,
0.4 to 4,0.1 to 0.3,Not Active,NCCC[C@H](N)CC(=O)NCCC[C@H](N)CC(=O)NCCC[C@H](N)CC(=O)NCCC[C@H](N)CC(=O)NCCC[C@H](N)CC(=O)NCCC[C@H](N)CC(=O)N[C@@H]1[C@H](O)[C@@H](OC(N)=O)[C@@H](CO)O[C@H]1NC1=N[C@@H]2C(=O)NC[C@@H](O)[C@H]2N1,
0.4 to 4,0.1 to 0.3,Not Active,NCCC[C@H](N)CC(=O)NCCC[C@H](N)CC(=O)NCCC[C@H](N)CC(=O)NCCC[C@H](N)CC(=O)NCCC[C@H](N)CC(=O)N[C@@H]1[C@H](O)[C@@H](OC(N)=O)[C@@H](CO)O[C@H]1NC1=N[C@@H]2C(=O)NC[C@@H](O)[C@H]2N1,
,0.1 to 0.3,Not Active,CN(CC(=O)O)NC(=O)C[C@H](N)C[C@@H](O)CN [NEGAMYCIN],
0.4 to 4,0.1 to 0.3,Not Active,NCCC[C@H](N)CC(=O)NCCC[C@H](N)CC(=O)NCCC[C@H](N)CC(=O)NCCC[C@H](N)CC(=O)NCCC[C@H](N)CC(=O)NCCC[C@H](N)CC(=O)NCCC[C@H](N)CC(=O)N[C@@H]1[C@H](O)[C@@H](OC(N)=O)[C@@H](CO)O[C@H]1NC1=N[C@@H]2C(=O)NC[C@@H](O)[C@H]2N1,
,,,CC[C@H]1OC(=O)C[C@@H](O)[C@H](C)[C@@H](O[C@@H]2O[C@H](C)[C@@H](O[C@H]3C[C@@](C)(O)[C@@H](O)[C@H](C)O3)[C@H](N(C)C)[C@H]2O)[C@@H](CC=O)C[C@@H](C)C(=O)/C=C/C(C)=C/[C@@H]1CO[C@@H]1O[C@H](C)[C@@H](O)[C@@H](OC)[C@H]1OC [TYLOSIN],Activity [1]: Not Active
0.4 to 4,0.1 to 0.3,Not Active,CN[C@@H]1[C@@H](O)[C@@H](O[C@@H]2[C@@H](O)[C@H](O[C@H]3O[C@H](CN)[C@@H](O)[C@H](O)[C@H]3O)[C@@H](N)C[C@H]2N)OC[C@]1(C)O [BETAMICIN],

SMILES,EC50 [2] [µM],Ratio (Cricket paralysis virus [3]),Activity [7],further results
CN[C@@H]1[C@@H](O)[C@@H](O[C@@H]2[C@@H](O)[C@H](O[C@H]3O[C@H]([C@H](C)O)[C@@H](O)[C@H](O)[C@H]3N)[C@@H](N)C[C@H]2N)OC[C@]1(C)O,0.98,0.1 to 0.3,Not Active,K (Cricket paralysis virus [4]): 1 to 1.6 min⁻¹; Activity (Cricket paralysis virus [5]): Active; Activity [6]: Not Active
NCCC[C@H](N)CC(=O)N[C@@H]1[C@H](O)[C@@H](OC(N)=O)[C@@H](CO)O[C@H]1NC1=N[C@@H]2C(=O)NC[C@@H](O)[C@H]2N1,0.4 to 4,0.1 to 0.3,Not Active,
NCCC[C@H](N)CC(=O)NCCC[C@H](N)CC(=O)NCCC[C@H](N)CC(=O)N[C@@H]1[C@H](O)[C@@H](OC(N)=O)[C@@H](CO)O[C@H]1NC1=N[C@@H]2C(=O)NC[C@@H](O)[C@H]2N1,0.4 to 4,0.1 to 0.3,Not Active,
NCCC[C@H](N)CC(=O)NCCC[C@H](N)CC(=O)N[C@@H]1[C@H](O)[C@@H](OC(N)=O)[C@@H](CO)O[C@H]1NC1=N[C@@H]2C(=O)NC[C@@H](O)[C@H]2N1 [STREPTOTHRICIN E],0.4 to 4,0.1 to 0.3,Not Active,

# From ChEMBL document CHEMBL4382276, “New in Vitro Assay Measuring Direct Interaction of Nonsense Suppressors with the Eukaryotic Protein Synthesis Machinery” (ACS Med Chem Lett, 2018)
